Measured values: ChEMBL document CHEMBL4184102, “Small molecule SUMOylation activators are novel neuroprotective agents” (Bioorg Med Chem Lett, 2018)
pEC50: −log10 of the molar value.

Columns and labels:
[1] = organism: Rattus norvegicus; assay: (§1) Cytoprotective activity in rat CSM14.1 cells assessed as reduction in thapsigargin-induced ER stress-mediated cell death preincubated for 2 hrs followed by thapsigargin addition measured after 20 hrs by ATPlite assay; type: functional, cell-based
Outline: (§2)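 Rat striatal neuroprogenitor CSM14.1 cells were trypsinized, plated in 96-well plates and held overnight at 32 °C. Cells were pretreated with compound for 2 h, then given thapsigargin in DMEM (15 μM final) for another 20 h. Viability was read as cellular ATP content. Thapsigargin without compound served as the 100% death reference and DMSO without thapsigargin as the 100% viability reference. Dose-response data are given as mean ± SEM.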

[2] = as §1; type: functional, cell-based; outline: as §2
[3] = Cytoprotective activity in BGMK cells assessed as reduction in thapsigargin-induced ER stress-mediated cell death by measuring cell viability at 10 uM preincubated for 2 hrs followed by thapsigargin addition measured after 24 hrs by CCK8 assay relative to control; type: cell-based; conditions: Chlorocebus aethiops, read-out: Activity
Outline: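 BGMK cells subcultured at 1.2×10^4 cells/ml, pretreated with compound 2 h, then thapsigargin 0.15 μM (150 nM) added for 24 h. Cells then washed, fed fresh complete DMEM plus CCK-8 reagent, incubated 2 h, absorbance read as viability. Salubrinal included as positive control; data as mean ± SEM.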

[4] = molecular target: SUMO-activating enzyme (Homo sapiens) (UniProt Q9UBE0+Q9UBT2); assay: Induction of SUMO-E1/E2 (unknown origin) mediated sumoylation of His-RanGap-1 after 30 mins by HTRF assay relative to control; type: protein-complex assay; parameters: concentration or dose not given beside the values

Row | Compound | Activity [1] | pEC50 [2] | viability at 10 µM [3] [%] | Activity [4] [%]
1 | O=C(Nc1nc(-c2ccccn2)cs1)C1COc2ccccc2O1 (centres undefined) | Dose-dependent effect | 5.01 to 5.92 | 81.4 | 53
2 | O=C(/C=C/c1ccccc1)NC(NC(=S)Nc1cccc2cccnc12)C(Cl)(Cl)Cl (centres undefined) [SALUBRINAL] |  |  | 47.2 | 
3 | O=S(=O)(Nc1cccc2cccnc12)c1ccc(S(=O)(=O)N2CCCC2)cc1 | Dose-dependent effect | 5.01 to 5.92 | 62.4 | 43
4 | CC(=O)Nc1ccc(S(=O)(=O)Nc2cccc3cccnc23)cc1 |  |  | 53.7 | 28
5 | Cc1cc(C)c2nc(NNC(=O)c3cc(=O)c4ccccc4o3)sc2c1 |  |  | 60.3 | 33
6 | O=C(Nc1nc(-c2ccccn2)cs1)c1ccc(Cl)s1 |  |  | 45.3 | 25
7 | O=C(Nc1nc(-c2ccccn2)cs1)c1ccc2c(c1)OCCO2 |  |  | 54.9 | 20
8 | Cc1ccc2sc(NNC(=O)c3cc(=O)c4ccccc4o3)nc2c1C | Dose-dependent effect | 5.01 to 5.92 | 54.9 | 38
9 | O=C(Nc1nc(-c2ccccn2)cs1)c1ccc(Br)s1 |  |  | 83.3 | 37
10 | O=S(=O)(Nc1cccc2cccnc12)c1ccccc1 |  |  | 35.2 | 25
11 | COc1cccc2sc(NNC(=O)C3COc4ccccc4O3)nc12 (centres undefined) |  |  | 38.4 | 17
12 | Cc1ccc(S(=O)(=O)Nc2cccc3cccnc23)cc1 |  |  | 52 | 29
